Measurements published in ChEMBL document CHEMBL3526139, “Clinical pharmacokinetics, metabolism, and drug-drug interaction of carfilzomib” (Drug Metab Dispos, 2013).
pIC50, pKi: −log10 of the molar value.

Experiments:
[1] = biological target: T1, Cytochrome P450 1A2 (Homo sapiens, UniProt P05177); test: Inhibition of CYP1A2 in human liver microsomes using phenacetin as substrate after 5 mins by LC-MS/MS analysis; assay type: ADME
T1 sequence (P05177 whole entry): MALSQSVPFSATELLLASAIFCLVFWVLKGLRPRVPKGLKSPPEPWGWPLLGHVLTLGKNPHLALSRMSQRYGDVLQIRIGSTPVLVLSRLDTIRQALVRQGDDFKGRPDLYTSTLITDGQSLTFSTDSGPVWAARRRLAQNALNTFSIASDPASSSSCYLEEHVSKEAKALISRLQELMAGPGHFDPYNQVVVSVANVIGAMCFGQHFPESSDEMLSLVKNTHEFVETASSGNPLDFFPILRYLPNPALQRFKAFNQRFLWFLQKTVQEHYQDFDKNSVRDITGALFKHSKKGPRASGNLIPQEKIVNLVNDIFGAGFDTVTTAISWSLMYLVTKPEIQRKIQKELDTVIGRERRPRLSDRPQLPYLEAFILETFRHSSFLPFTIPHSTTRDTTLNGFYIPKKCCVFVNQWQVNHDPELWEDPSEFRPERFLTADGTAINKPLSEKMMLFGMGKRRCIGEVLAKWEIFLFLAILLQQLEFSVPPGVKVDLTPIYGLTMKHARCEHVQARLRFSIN
Summary of the method: (§1)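 Pooled HLM from 16 donors were incubated at 37°C in duplicate with carfilzomib 0.01–10 µM and probe substrate at about its Km. Substrates were phenacetin, amodiaquine, diclofenac, S-mephenytoin, dextromethorphan, testosterone and midazolam. Protein was 0.1 mg/mL, or 0.05 mg/mL with midazolam. Reactions ran 5 min without preincubation, then were quenched with acetonitrile. Metabolites were measured by LC-MS/MS relative to 0.5% acetonitrile controls.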

[2] = biological target: CYP3A (Homo sapiens, UniProt P08684+P20815+P24462+Q9HB55); test: Time-dependent inhibition of CYP3A in human liver microsomes assessed as testosterone 6-hydroxylation using testosterone as substrate by LC-MS/MS analysis; assay type: ADME; details: probe testosterone (6-hydroxylation)
Summary of the method: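 Pooled HLM (16 donors, mixed sex), 37°C, duplicate. IC50: carfilzomib 0.01–10 µM preincubated 30 min, then testosterone near Km (100 µM) at 0.1 mg/mL protein, 5 min, LC-MS/MS, relative to 0.5% acetonitrile control. KI/kinact: 0–8 µM preincubated 0–30 min with 2.5 mg/mL HLM plus NADPH-generating system, diluted 25-fold, testosterone 200 µM for 5 min.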

[3] = system: CYP3A; test: Decrease in CYP3A gene expression in human hepatocytes at 2.5 uM after 3 days by qPCR analysis; assay type: ADME, cell-based, Hepatocyte
Summary of the method: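 Hepatocytes were treated 3 days with carfilzomib (0.1–2.5 µM) or 0.08% DMSO, renewed daily. CYP3A mRNA was measured in 3 donors and CYP1A2 mRNA in one additional donor, both by qPCR. Values are triplicate means relative to DMSO.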

[4] = biological target: T2, Cytochrome P450 3A (Homo sapiens, UniProt P08684+P20815+Q9HB55+P24462); test: Decrease in CYP3A activity in rifampin-treated human hepatocytes assessed as 6-betahydroxytestosterone formation using testosterone as substrate at 2.5 uM after 30 mins by LC-MS/MS analysis; assay type: ADME, cell-based, Hepatocyte; details: 0.5 h
Summary of the method: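 Hepatocytes induced 3 days with 20 µM rifampicin were exposed to fresh medium containing 2.5 µM carfilzomib for 30 min and washed once. They were then incubated with testosterone 200 µM, and 6β-hydroxytestosterone was measured by LC-MS/MS.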

[5] = AUC last in human patient with relapsed solid tumor at 20 mg/m'2, iv administered on days 1, 2, 8, 9, 15 and 16 of 28-day cycle over 2 to 10 mins measured on day 1 of cycle 1 by LC-MS/MS analysis; assay type: ADME, organism-based; set-up: route intravenous, time 0 - last; details: plasma
Summary of the method: (§2)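 Patients with relapsed solid tumors (n=3) received carfilzomib IV at 20 mg/m2. Plasma was sampled on Days 1 and 16 of Cycle 1 before dosing, at end of administration, and at 5, 15, 30 min and 1, 2, 4 h after. Samples underwent solid phase extraction and LC-MS/MS with d10-carfilzomib internal standard over 0.100–200 ng/mL. Parameters were derived noncompartmentally (constant IV infusion model) from actual elapsed time from infusion start.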

[6] = Half life in human patient with relapsed solid tumor at 20 mg/m'2, iv administered on days 1, 2, 8, 9, 15 and 16 of 28-day cycle over 2 to 10 mins measured on day 1 of cycle 1 by LC-MS/MS analysis; assay type: ADME, organism-based; details: in vivo; summary of the method: as §2
[7] = biological target: T2, Cytochrome P450 3A; test: Time-dependent inhibition of CYP3A in human liver microsomes assessed as testosterone 6-hydroxylation using testosterone as substrate by LC-MS/MS analysis in presence of NADPH; assay type: ADME
Summary of the method: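 Pooled HLM (16 donors) given carfilzomib 0.01–10 µM in duplicate at 37°C with a 30-min preincubation before probe substrate was added. Substrate was set near Km (testosterone Km 100 µM; midazolam Km 3.8 µM). Protein was 0.1 mg/mL, or 0.05 mg/mL with midazolam. Metabolite formation was read by LC-MS/MS after 5 min and expressed relative to 0.5% acetonitrile controls to give IC50.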

[8] = biological target: T3, Cytochrome P450 2C8 (Homo sapiens, UniProt P10632); test: Inhibition of CYP2C8 in human liver microsomes using amodiaquine as substrate after 5 mins by LC-MS/MS analysis; assay type: ADME; summary of the method: as §1
T3 sequence (P10632 whole entry): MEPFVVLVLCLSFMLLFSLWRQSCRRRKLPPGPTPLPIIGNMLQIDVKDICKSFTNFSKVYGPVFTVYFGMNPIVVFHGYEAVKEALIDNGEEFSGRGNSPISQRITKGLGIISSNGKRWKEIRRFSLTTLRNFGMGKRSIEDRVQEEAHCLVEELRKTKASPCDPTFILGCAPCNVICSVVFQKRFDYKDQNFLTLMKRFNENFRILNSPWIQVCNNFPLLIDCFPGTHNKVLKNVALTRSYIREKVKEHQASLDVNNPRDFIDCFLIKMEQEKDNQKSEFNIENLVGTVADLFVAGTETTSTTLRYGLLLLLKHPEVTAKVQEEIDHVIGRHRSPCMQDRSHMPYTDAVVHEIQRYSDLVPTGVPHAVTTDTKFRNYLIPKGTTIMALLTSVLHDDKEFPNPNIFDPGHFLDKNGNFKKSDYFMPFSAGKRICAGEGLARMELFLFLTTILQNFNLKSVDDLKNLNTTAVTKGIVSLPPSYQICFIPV

[9] = biological target: T2, Cytochrome P450 3A; test: Time-dependent inhibition of CYP3A in human liver microsomes assessed as midazolam 1'-hydroxylation using midazolam as substrate by LC-MS/MS analysis in presence of NADPH; assay type: ADME
Summary of the method: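 HLM (1.25 mg/mL for midazolam) were preincubated in duplicate with carfilzomib 0, 0.5, 1, 3, 5, 8 µM plus an NADPH-generating system for 0–30 min. Mixtures were diluted 25-fold into pH 7.4 phosphate/MgCl2/EDTA buffer containing midazolam 40 µM and NADPH system for 5 min. Residual activity by LC-MS/MS gave KI and kinact.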

[10] = Drug excretion in urine of iv dosed human patient with relapsed and refractory hematological malignancies assessed as morpholino-hPhe-Leu metabolite formation administered on days 1, 2, 8, 9, 15 and 16 of 28-day cycle over 2 to 10 mins by LC-MS/MS analysis; assay type: ADME, organism-based; details: in vivo

pIC50 [1]: < 5.00 | pKi [2]: 4.96 | kinact [2]: 0.00167 s⁻¹ | inhibition at 72 h, 2.5 µM [3]: > 95% | inhibition (INH) [4]: 14% | AUC(0-t) [5]: 238 ng·h/mL | half-life [6]: 1 h | inhibition (INH) [7]: Active | pIC50 [8]: < 5.00 | inhibition (INH) [9]: Active | Drug excretion [10]: metabolite_detected
Compound: CC(C)C[C@H](NC(=O)[C@H](CCc1ccccc1)NC(=O)CN1CCOCC1)C(=O)N[C@@H](Cc1ccccc1)C(=O)N[C@@H](CC(C)C)C(=O)[C@@]1(C)CO1 [CARFILZOMIB]
